Tests used:
[1] = biological target: T1, 11-beta-hydroxysteroid dehydrogenase 1 (Homo sapiens, UniProt P28845); experiment: Inhibition of human 11beta-HSD1 expressed in microsomes; parameters: species or system Microsome
Outline: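 HEK293 cell lysates (microsomal fractions) overexpressing human or mouse 11β-HSD1 were incubated with cortisone, a range of inhibitor concentrations and an NADPH regenerating system in sodium phosphate buffer at 37°C for 1 h. Cortisol in the supernatant was quantified by ELISA. Percent inhibition was fitted to a sigmoidal dose-response curve to give IC50.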

[2] = Tmax in rat at 5 mg/kg, po; assay type: ADME, organism-based; settings: in vivo
Outline: (§1)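 Single-dose PK study. The iv dose was given in 10% hydroxypropyl-β-cyclodextrin and the oral dose in 0.5% methylcellulose/1% Tween80. Mouse and rat received 1 mg/kg iv and 5 mg/kg po. Dog received 0.5 mg/kg iv and 4 mg/kg po. CL, Vss, t1/2, AUC, Cmax, tmax and F were derived.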

[3] = Tmax in mouse at 5 mg/kg, po; assay type: ADME, organism-based; settings: in vivo; outline: as §1
[4] = In-vivo inhibition of 11beta-HSD1 activity in C57BL/6 mouse epididymal fat assessed as reduction in cortisone to-cortisol conversion at 10 mg/kg, po measured after 6 hrs by ELISA; assay type: functional; settings: C57BL/6, Epididymal fat pad
Outline: (§2)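 Male C57BL/6 mice dosed orally once at 3, 10 or 30 mg/kg in sterile water containing 0.5% methylcellulose and 1% Tween80, then sacrificed at 2 or 6 h. Liver and epididymal fat pads incubated ex vivo in culture medium containing cortisone. Cortisol formed was measured by ELISA and reported as % inhibition versus vehicle.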

Glucocorticoid receptor = biological target: T2, Glucocorticoid receptor (Homo sapiens, UniProt P04150); experiment: Agonist activity at glucocorticoid receptor (unknown origin)
T2 sequence (P04150 whole entry): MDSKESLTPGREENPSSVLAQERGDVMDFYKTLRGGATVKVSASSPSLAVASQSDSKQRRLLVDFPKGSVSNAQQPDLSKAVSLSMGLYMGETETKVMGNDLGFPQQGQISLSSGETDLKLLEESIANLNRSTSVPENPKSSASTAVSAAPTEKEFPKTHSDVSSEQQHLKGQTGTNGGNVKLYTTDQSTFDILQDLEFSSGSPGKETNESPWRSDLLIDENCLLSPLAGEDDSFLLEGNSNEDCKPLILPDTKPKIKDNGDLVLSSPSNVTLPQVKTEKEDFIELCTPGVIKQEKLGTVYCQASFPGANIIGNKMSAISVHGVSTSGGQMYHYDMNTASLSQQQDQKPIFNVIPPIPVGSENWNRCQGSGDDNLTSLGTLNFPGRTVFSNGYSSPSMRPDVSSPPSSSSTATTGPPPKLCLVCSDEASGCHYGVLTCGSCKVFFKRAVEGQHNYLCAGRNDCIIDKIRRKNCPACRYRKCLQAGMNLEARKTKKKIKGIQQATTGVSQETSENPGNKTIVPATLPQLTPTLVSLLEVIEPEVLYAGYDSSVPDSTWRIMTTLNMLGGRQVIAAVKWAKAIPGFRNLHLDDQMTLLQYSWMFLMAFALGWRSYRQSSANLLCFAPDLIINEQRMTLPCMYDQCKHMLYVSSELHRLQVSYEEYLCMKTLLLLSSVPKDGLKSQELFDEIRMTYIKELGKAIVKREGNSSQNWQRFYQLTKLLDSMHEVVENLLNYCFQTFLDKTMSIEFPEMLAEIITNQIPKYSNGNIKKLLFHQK

[5] = Volume of distribution at steady state in mouse at 1 mg/kg, iv; assay type: ADME, organism-based; settings: in vivo, read-out: Vdss; outline: as §1
Cytochrome P450 3A4 = Cytochrome P450 3A4 (Homo sapiens, UniProt P08684); experiment: Inhibition of CYP3A4 in pooled human liver microsomes using midazolam as substrate in presence of NADPH incubated for 10 mins by LC-MS/MS analysis
Chain of Cytochrome P450 3A4 (P08684 whole entry): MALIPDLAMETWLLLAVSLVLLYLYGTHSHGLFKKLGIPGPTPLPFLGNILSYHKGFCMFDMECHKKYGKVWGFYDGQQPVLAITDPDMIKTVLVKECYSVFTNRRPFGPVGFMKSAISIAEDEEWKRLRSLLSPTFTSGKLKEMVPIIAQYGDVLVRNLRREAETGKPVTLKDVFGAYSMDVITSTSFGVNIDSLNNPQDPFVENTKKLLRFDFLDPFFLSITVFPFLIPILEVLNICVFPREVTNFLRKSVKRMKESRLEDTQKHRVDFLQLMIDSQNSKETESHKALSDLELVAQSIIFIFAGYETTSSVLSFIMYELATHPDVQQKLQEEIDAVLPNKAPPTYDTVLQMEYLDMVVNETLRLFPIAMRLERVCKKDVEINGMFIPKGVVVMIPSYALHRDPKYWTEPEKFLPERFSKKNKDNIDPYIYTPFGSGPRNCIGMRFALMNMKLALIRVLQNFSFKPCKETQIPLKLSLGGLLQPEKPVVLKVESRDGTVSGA

[6] = Unbound drug level in mouse plasma at 10 mg/kg, po measured after 2 hrs post dose; assay type: ADME, organism-based; settings: in vivo
Mus musculus [7] = experiment: Improvement in lipid profile in C57BL/6-Lep^ob (ob/ob) mouse assessed as LDL cholesterol level at 20 mg/kg, po dosed once daily for 25 days (reference value: 30.3 +/- 0.8 mg/dl); assay type: functional; settings: time 25 day
[8] = In-vivo inhibition of 11beta-HSD1 activity in C57BL/6 mouse epididymal fat assessed as reduction in cortisone to-cortisol conversion at 30 mg/kg, po measured after 6 hrs by ELISA; assay type: functional; settings: C57BL/6, Epididymal fat pad; outline: as §2
[9] = Ratio of unbound drug level in mouse plasma at 10 mg/kg, po measured after 2 hrs post dose to IC50 for mouse 11beta-HSD1; assay type: ADME, organism-based; settings: in vivo
Mus musculus [10] = experiment: In-vivo inhibition of 11beta-HSD1 activity in C57BL/6 mouse epididymal fat assessed as reduction in cortisone to-cortisol conversion at 3 to 30 mg/kg, po measured after 2 to 6 hrs by ELISA; assay type: functional, organism-based; settings: Epididymal fat pad, dose 3-30 mg/kg, time 2-6 hrs; outline: as §2
[11] = biological target: T1, 11-beta-hydroxysteroid dehydrogenase 1; experiment: Inhibition of human 11beta-HSD1 expressed in HEK293 cells using cortisone by ELISA
[12] = Oral bioavailability in rat at 5 mg/kg; assay type: ADME, organism-based; settings: in vivo; outline: as §1
[13] = In-vivo inhibition of 11beta-HSD1 activity in C57BL/6 mouse liver assessed as reduction in cortisone to-cortisol conversion at 10 mg/kg, po measured after 2 hrs by ELISA; assay type: functional; settings: C57BL/6, Liver
[14] = Ratio of drug level in brain to plasma of mouse at 10 mg/kg, po measured after 2 hrs post dose; assay type: ADME, organism-based; settings: read-out: BPR
Outline: (§3)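 C57BL/6 mice received a single oral dose of 10 mg/kg in 0.5% methylcellulose/1% Tween80. Animals were sacrificed 2 h post-dose. Compound was measured in brain, liver, adipose and plasma (nmol/g), and tissue/plasma ratios were calculated.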

[15] = AUC in rat at 1 mg/kg, iv; assay type: ADME, organism-based; parameters: dose 1 mg/kg; settings: in vivo
[16] = Cmax in dog at 4 mg/kg, po; assay type: ADME, organism-based, Canis lupus familiaris; parameters: route oral, dose 4 mg/kg; settings: in vivo
[17] = Oral bioavailability in dog at 4 mg/kg; assay type: ADME, organism-based, Canis lupus familiaris; settings: in vivo; outline: as §1
[18] = Ratio of drug level in adipose tissue to plasma of mouse at 10 mg/kg, po measured after 2 hrs post dose; assay type: ADME, organism-based; outline: as §3
[19] = Protein binding in mouse plasma; assay type: ADME, cell-free; settings: read-out: PPB
Erythrocyte = experiment: Genotoxicity in mouse erythrocytes by micronucleus test; assay type: toxicity, cell-based
[20] = Drug level in mouse liver at 10 mg/kg, po measured after 2 hrs post dose; assay type: ADME, organism-based; settings: in vivo
Outline: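 C57BL/6 mice given a single oral 10 mg/kg dose in 0.5% methylcellulose plus 1% Tween80. Sacrifice at 2 h post-dose, with collection of brain, liver, adipose and plasma. Compound concentration expressed as nmol/g, along with tissue/plasma ratio.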

Phosphodiesterase 4 = Phosphodiesterase 4 (Homo sapiens, UniProt P27815+Q08499+Q07343+Q08493); experiment: Inhibition of PDE4 (unknown origin); assay type: protein assay
[21] = In-vivo inhibition of 11beta-HSD1 activity in C57BL/6 mouse liver assessed as reduction in cortisone to-cortisol conversion at 3 mg/kg, po measured after 6 hrs by ELISA; assay type: functional; settings: C57BL/6, Liver; outline: as §2
[22] = Ratio of drug level in liver to plasma of mouse at 10 mg/kg, po measured after 2 hrs post dose; assay type: ADME, organism-based; outline: as §3

T1 sequence (P28845 whole entry): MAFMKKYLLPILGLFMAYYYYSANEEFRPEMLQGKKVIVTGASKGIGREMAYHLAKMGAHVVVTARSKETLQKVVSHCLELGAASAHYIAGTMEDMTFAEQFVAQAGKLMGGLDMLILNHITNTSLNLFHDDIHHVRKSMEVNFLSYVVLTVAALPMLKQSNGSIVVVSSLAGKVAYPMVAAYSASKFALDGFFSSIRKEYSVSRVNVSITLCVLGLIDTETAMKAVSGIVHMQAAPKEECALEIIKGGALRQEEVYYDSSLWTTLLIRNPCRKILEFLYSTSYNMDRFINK

## C[C@@H]1CN(c2ccc(S(C)(=O)=O)cc2F)CCN1c1nccc(C(=O)NC2C3CC4CC2CC(O)(C4)C3)n1 (stereo partly specified)
[1]
  IC50: 2.9 nM
[2]
  Tmax: 1.3 h
[3]
  Tmax: 1 h
[4]
  inhibition in vivo at 10 mg/kg: 93%
Glucocorticoid receptor
  EC50: > 5000 nM
[5]
  Vd: 1.1 L/kg
Cytochrome P450 3A4
  IC50: > 10000 nM
[6]
  Cp(f): 100 nM
Mus musculus [7]
  Activity: 17.1 mg/dL
[8]
  inhibition in vivo at 30 mg/kg: 93%
[9]
  Ratio: > 50
Mus musculus [10]
  inhibition: Dose-dependent effect
[11]
  IC50: 4.4 nM
[12]
  bioavailability: 60%
[13]
  inhibition in vivo at 10 mg/kg: 86%
[14]
  Kp at 2 h: 0.04
[15]
  AUC: 1120 ng·h/mL
[16]
  Cmax: 1120 ng/mL
[17]
  bioavailability: 98%
[18]
  Kp at 2 h: 0.62
[19]
  fraction unbound: 0.01
Erythrocyte
  Activity: Non-Toxic
[20]
  Drug uptake: 31 nmol/g
Phosphodiesterase 4
  IC50: 5200 nM
[21]
  inhibition in vivo at 3 mg/kg: 71%
[22]
  Kp at 2 h: 2.94
